Measured values published in ChEMBL document CHEMBL1123541, “Preparation and antitumor activity of 7-substituted 1,2-aziridinomitosenes” (J Med Chem, 1986).

Legend:
[1] = tested on: P388; test: (§1) Compound was tested for antitumor activity against P388 Murine leukemia in BDF1 female mice at a dose of 12.8 mg/kg per injection; type: functional, Mus musculus
Summary of the method: (§2)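 P388 ascites cells (10^6) implanted ip into BDF1 female mice. Aziridinomitosene given on day 1 only, six mice per dose; ten saline-treated mice on day 1 only as controls. Read-out is median survival time in days, %T/C = MST treated/MST control × 100, with 125 taken as significant. Mitomycin C run as a positive control at its optimal dose.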

[2] = tested on: P388; test: Compound was tested for antitumor activity against P388 Murine leukemia in BDF1 female mice at a dose of 6.4 mg/kg per injection; type: functional, Mus musculus; summary of the method: as §2
[3] = tested on: P388; test: Compound was tested for antitumor activity against P388 Murine leukemia in BDF1 female mice at a dose of 51.2 mg/kg per injection; type: functional, Mus musculus; summary of the method: as §2
[4] = tested on: Mus musculus; test: Average weight change of BDF1 female mice at a dose of 25.6 mg/kg per injection; type: functional
Summary of the method: (§3)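 BDF1 female mice implanted ip with 10^6 ascites leukemia cells, then given the aziridinomitosene on day 1 only, six mice per dose. Average weight change is the weight difference between the treated and control groups.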

[5] = Partition coefficient (logP); type: physicochemical; settings: octanol/water
[6] = tested on: P388; test: Compound was tested for antitumor activity against P388 Murine leukemia in BDF1 female mice at a dose of 1.6 mg/kg per injection (MST treated / MST control x 100); type: functional, Mus musculus; summary of the method: as §2
[7] = tested on: Mus musculus; test: Average weight change of BDF1 female mice at a dose of 3.2 mg/kg per injection; type: functional; summary of the method: as §3
[8] = tested on: Mus musculus; test: Average weight change of BDF1 female mice at a dose of 1.6 mg/kg per injection; type: functional; summary of the method: as §3
[9] = tested on: Mus musculus; test: Average weight change of BDF1 female mice at a dose of 51.2 mg/kg per injection; type: functional; summary of the method: as §3
[10] = tested on: Mus musculus; test: Average weight change of BDF1 female mice at a dose of 6.4 mg/kg per injection; type: functional; summary of the method: as §3
[11] = tested on: P388; test: Compound was tested for antitumor activity against P388 Murine leukemia in BDF1 female mice at a dose of 25.6 mg/kg per injection; type: functional, Mus musculus; summary of the method: as §2
[12] = tested on: P388; test: Compound was tested for antitumor activity against P388 Murine leukemia in BDF1 female mice at a dose of 3.2 mg/kg per injection; type: functional, Mus musculus; summary of the method: as §2
[13] = tested on: Mus musculus; test: Average weight change of BDF1 female mice at a dose of 12.8 mg/kg per injection; type: functional; summary of the method: as §3
[14] = tested on: P388; test: Minimum effective dose determined against P-388 Murine leukemia in BDF1 female mice.; type: functional; settings: Mus musculus, read-out: MED
[15] = tested on: P388; test: Compound was tested for antitumor activity against P388 Murine leukemia in BDF1 female mice at a dose of 3.2 mg/kg per injection (MST treated / MST control x 100); type: functional, Mus musculus; summary of the method: as §2
[16] = tested on: P388; test: Compound was tested for antitumor activity against P388 Murine leukemia in BDF1 female mice at a dose of 1.6 mg/kg per injection; type: functional, Mus musculus; summary of the method: as §2
[17] = tested on: P388; test: as §1; type: functional, Mus musculus; parameters: unit not given here; summary of the method: as §2
[18] = tested on: P388; test: Compound was tested for antitumor activity against P388 Murine leukemia in BDF1 female mice at a dose of 64 mg/kg per injection; type: functional, Mus musculus; summary of the method: as §2
[19] = tested on: P388; test: Compound was tested for antitumor activity against P388 Murine leukemia in BDF1 female mice at a dose of 8 mg/kg per injection; type: functional, Mus musculus; summary of the method: as §2
[20] = tested on: P388; test: Compound was tested for antitumor activity against P388 Murine leukemia in BDF1 female mice at a dose of 16 mg/kg per injection; type: functional, Mus musculus; summary of the method: as §2
[21] = tested on: L1210; test: Compound was tested for antitumor activity against L-1210 Murine leukemia in BDF1 female mice at dose of 40 mg/kg inj; type: functional, Mus musculus
Summary of the method: (§4)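 L-1210 run per NCI protocol. 10^6 ascites cells implanted ip into BDF1 female mice. Aziridinomitosene given on day 1 only, six mice per dose, with a control group of 36 mice. Median survival time in days is recorded, and %T/C = MST treated/MST control × 100, with 125 taken as significant.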

[22] = tested on: Mus musculus; test: Average weight change of BDF1 female mice at a dose of 64 mg/kg per injection; type: functional; summary of the method: as §3
[23] = tested on: P388; test: Compound was tested for antitumor activity against P388 Murine leukemia in BDF1 female mice at a dose of 32 mg/kg per injection; type: functional, Mus musculus; summary of the method: as §2
[24] = tested on: Mus musculus; test: Average weight change of BDF1 female mice at a dose of 32 mg/kg per injection; type: functional; summary of the method: as §3
[25] = tested on: Mus musculus; test: Average weight change of BDF1 female mice at a dose of 8 mg/kg per injection; type: functional; summary of the method: as §3
[26] = tested on: L1210; test: Compound was tested for antitumor activity against L-1210 Murine leukemia in BDF1 female mice at dose of 20 mg/kg inj; type: functional, Mus musculus; summary of the method: as §4
[27] = tested on: Mus musculus; test: Average weight change of BDF1 female mice at a dose of 16 mg/kg per injection; type: functional; summary of the method: as §3
[28] = tested on: P388; test: Compound was tested for antitumor activity against P388 Murine leukemia in BDF1 female mice at a dose of 1.6 mg/kg per injection given as MST treated / MST control x 100; type: functional, Mus musculus; summary of the method: as §2
[29] = tested on: Mus musculus; test: Average weight change of BDF1 female mice at a dose of 6 mg/kg per injection; type: functional; summary of the method: as §3
[30] = tested on: L1210; test: Compound was tested for antitumor activity against L-1210 Murine leukemia in BDF1 female mice at a dose of 6 mg/kg per injection; type: functional, Mus musculus; summary of the method: as §4
[31] = tested on: L1210; test: Compound was tested for antitumor activity against L-1210 Murine leukemia in BDF1 female mice at a dose of 48 mg/kg per injection; type: functional, Mus musculus; summary of the method: as §4
[32] = tested on: Mus musculus; test: Average weight change of BDF1 female mice at a dose of 24 mg/kg per injection; type: functional; summary of the method: as §3
[33] = tested on: L1210; test: Compound was tested for antitumor activity against L-1210 Murine leukemia in BDF1 female mice at a dose of 12 mg/kg per injection; type: functional, Mus musculus; summary of the method: as §4
[34] = tested on: Mus musculus; test: Average weight change of BDF1 female mice at a dose of 48 mg/kg per injection; type: functional; summary of the method: as §3
[35] = tested on: L1210; test: Compound was tested for antitumor activity against L-1210 Murine leukemia in BDF1 female mice at a dose of 24 mg/kg per injection; type: functional, Mus musculus; summary of the method: as §4
[36] = tested on: Mus musculus; test: Average weight change of BDF1 female mice at a dose of 12 mg/kg per injection; type: functional; summary of the method: as §3
[37] = tested on: Mus musculus; test: Average weight change of BDF1 female mice at a dose of 1.5 mg/kg per injection; type: functional
Summary of the method: (§5)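 L-1210 leukemia, NCI protocol: 10^6 ascites cells implanted ip into BDF1 female mice. Six mice per dose, single dose on day 1 only, with a 36-mouse control group. Read-out is median survival time (MST), reported as %T/C = MST treated/MST control × 100, with 125 taken as significant. Average weight change is treated minus control weight.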

[38] = tested on: Mus musculus; test: Average weight change of BDF1 female mice at a dose of 3 mg/kg per injection; type: functional; summary of the method: as §5
[39] = tested on: L1210; test: Compound was tested for antitumor activity against L-1210 Murine leukemia in BDF1 female mice at a dose of 1.5 mg/kg per injection; type: functional, Mus musculus; summary of the method: as §5
[40] = tested on: L1210; test: Compound was tested for antitumor activity against L-1210 Murine leukemia in BDF1 female mice at a dose of 3 mg/kg per injection; type: functional, Mus musculus; summary of the method: as §5

SMILES	MST [1]	MST [2]	MST [3]	Weight change [4]	logP [5]	Weight change [7]	Weight change [8]	Weight change [9]	Weight change [10]	MST [11]	Weight change [13]	minimal effective dose [14]	T/C [28]	Weight change [29]	Weight change [36]	other results
CC1=C(N2CC2C)C(=O)c2c(COC(N)=O)c3n(c2C1=O)CC1NC31 (configuration not stated)	156 days	144 %T/C	219 days	-1 g	0.82	0 g	0 g	-1.3 g	-0.4 g	181 % T/C	-0.5 g	1.6 mg/kg	–	–	–	T/C [6]: 125%; MST [12]: 138 days
CC1=C(N2CC2)C(=O)c2c(COC(N)=O)c3n(c2C1=O)CC1C3N1C (configuration not stated)	–	172 %T/C	139 days	-2.2 g	0.71	0 g	-1.3 g	-2.5 g	-1.1 g	239 % T/C	-1.9 g	1.6 mg/kg	–	–	–	T/C [15]: 117%; MST [16]: 122 days; MST [17]: 172
C#CCNC1=C(C)C(=O)c2c(c(COC(N)=O)c3n2CC2NC32)C1=O (configuration not stated)	–	–	–	–	1.21	–	–	–	–	–	–	16 mg/kg	–	–	–	MST [18]: 172 days; MST [19]: 122 days; MST [20]: 128 days; T/C [21]: 140%; Weight change [21]: -2.8 g; Weight change [22]: -0.9 g; MST [23]: 144 days; Weight change [24]: 0 g; Weight change [25]: -0.2 g; T/C [26]: 122%; Weight change [26]: -1.8 g; Weight change [27]: -0.3 g
CC1=C(N)C(=O)c2c(COC(N)=O)c3n(c2C1=O)CC1C3N1C (configuration not stated)	100 days	–	–	-0.1 g	–	–	–	–	–	100 % T/C	-0.4 g	–	211%	–	–	–
CC1=C(N)C(=O)c2c(COC(N)=O)c3n(c2C1=O)CC1NC31 (configuration not stated)	117 days	117 %T/C	–	-0.8 g	0.23	–	–	–	-1.2 g	128 % T/C	-0.8 g	25.6 mg/kg	211%	0.1 g	0 g	T/C [30]: 100%; MST [31]: 94 days; Weight change [32]: -0.3 g; T/C [33]: 100%; Weight change [34]: 0.2 g; MST [35]: 100 days
CO[C@@]12[C@H](COC(N)=O)C3=C(C(=O)C(C)=C(N)C3=O)N1C[C@@H]1N[C@@H]12 [MITOMYCIN]	–	–	–	–	–	–	–	–	–	–	–	–	–	-3.3 g	-4.8 g	Weight change [37]: -0.8 g; Weight change [38]: -0.9 g; T/C [39]: 116%; T/C [40]: 118%; % T/C [30]: 146%; % T/C [33]: 118%
